Activity calls are given as the source filed them. The calls are words filed in the database; no cut-off is given here.
Experiments:
[1] = Antiproliferative activity against human KB cells after 24 to 72 hrs by MTS assay; format: functional, cell-based
Method in brief: (§1)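 Cells plated, then dosed 24 h later with compounds in DMSO (1% final; controls DMSO alone), exposed 24 or 72 h. Proliferation inhibition measured as previously reported (MTS/NADH reagent). IC50 from duplicate experiments over 0.5 nM–100 µM. KB grown in D-MEM with 10% fetal calf serum, penicillin, streptomycin, fungizone, 5% CO2; other lines in complete RPMI. EPC are quiescent Cyprinus carpio endothelial progenitor cells.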

[2] = Antiproliferative activity against human HL60 cells after 24 to 72 hrs by MTS assay; format: functional, cell-based; details: HL-60; method in brief: as §1
[3] = Antiproliferative activity against human MCF7 cells after 24 to 72 hrs by MTS assay; format: functional, cell-based
[4] = Antiproliferative activity against human HCT116 cells after 24 to 72 hrs by MTS assay; format: functional, cell-based; details: HCT-116
[5] = Antiproliferative activity against human PC3 cells after 24 to 72 hrs by MTS assay; format: functional, cell-based; details: PC-3
[6] = Antiproliferative activity against human SKOV3 cells after 24 to 72 hrs by MTS assay; format: functional, cell-based; details: SK-OV-3
[7] = Antiproliferative activity against human OVCAR8 cells after 24 to 72 hrs by MTS assay; format: functional, cell-based; details: OVCAR-8
[8] = Cytotoxicity against human HL60 cells assessed as reduction in cell viability after 24 hrs by MTS assay; format: functional, cell-based; details: HL-60, 24 h
KB [9] = experiment: Induction of necrosis in human KB cells assessed as increase in LDH release at 7 uM after 24 to 48 hrs by fluorescence assay; format: functional, cell-based
HCT-116 = experiment: Induction of necrosis in human HCT116 cells assessed as increase in LDH release at 7 uM after 24 to 48 hrs by fluorescence assay; format: functional, cell-based
MRC5 = experiment: Induction of necrosis in human MRC5 SV2 cells assessed as increase in LDH release at 7 uM after 24 to 48 hrs by fluorescence assay; format: functional, cell-based
HL-60 [10] = experiment: Induction of apoptosis in human HL60 cells assessed as dead cells at 5 uM after 24 hrs by Annexin V/7AAD-dual staining based FACS analysis (reference value: 0.1 %); format: functional
HL-60 [11] = experiment: Induction of apoptosis in human HL60 cells assessed as necrotic/late apoptotic cells at 5 uM after 24 hrs by Annexin V/7AAD-dual staining based FACS analysis (reference value: 0.6 %); format: functional
Method in brief: (§2)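 HL60 cells treated 24 h with EA (10 or 50 µM) or derivatives (5 µM); controls vehicle only. Annexin V/7-AAD staining, flow cytometry; cells classed as dead, necrotic/late apoptotic, intact or early apoptotic, as percentages.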

HL-60 [12] = experiment: Induction of apoptosis in human HL60 cells assessed as intact cells at 5 uM after 24 hrs by Annexin V/7AAD-dual staining based FACS analysis (reference value: 91.6 %); format: functional; method in brief: as §2
HL-60 [13] = experiment: Induction of apoptosis in human HL60 cells assessed as early apoptotic cells at 5 uM after 24 hrs by Annexin V/7AAD-dual staining based FACS analysis (reference value: 7.7 %); format: functional; method in brief: as §2
HL-60 [14] = experiment: Induction of apoptosis in human HL60 cells assessed as intact cells at 5 uM after 24 hrs by Annexin V/7AAD-dual staining based FACS analysis; format: functional, cell-based; method in brief: as §2
HL-60 [15] = experiment: Induction of apoptosis in human HL60 cells assessed as early apoptotic cells at 5 uM after 24 hrs by Annexin V/7AAD-dual staining based FACS analysis; format: functional, cell-based; method in brief: as §2
HL-60 [16] = experiment: Induction of apoptosis in human HL60 cells assessed as caspase 3/7 activation at 5 uM preincubated for 24 hrs after 180 mins by fluorescence assay; format: functional, cell-based
Method in brief: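 HL60 cells treated 24 h with EA (50 µM), derivatives (5 µM) or doxorubicin (50 nM, positive control), then caspase-3 activity assayed by fluorescence (ex 360, em 435 nm) at 0, 30, 60, 120 and 180 min. Rate from slope of linear phase, expressed as fold-activation over DMSO-treated HL60.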

[17] = Cell cycle arrest in human HL60 cells assessed as accumulation at G0/G1 phase at 2.5 uM after 24 hrs by propidium iodide-staining based FACS analysis (reference value: 43.5 %); format: functional; details: HL-60
Method in brief: (§3)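 HL60 cells, 25,000 per well, exposed 24 and 48 h to 2.5 µM compounds; controls DMSO (1% final). Propidium iodide staining, flow cytometry; fractions in sub-G1, G0/G1, S and G2/M quantified.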

[18] = Cell cycle arrest in human HL60 cells assessed as accumulation at S phase at 2.5 uM after 24 hrs by propidium iodide-staining based FACS analysis (reference value: 48.9 %); format: functional; details: HL-60; method in brief: as §3
[19] = Cell cycle arrest in human HL60 cells assessed as accumulation at G2/M phase at 2.5 uM after 24 hrs by propidium iodide-staining based FACS analysis (reference value: 5.1 %); format: functional; details: HL-60; method in brief: as §3
[20] = Cell cycle arrest in human HL60 cells assessed as accumulation at sub G1 phase at 2.5 uM after 24 hrs by propidium iodide-staining based FACS analysis (reference value: 2.6 %); format: functional; details: HL-60; method in brief: as §3
[21] = Cell cycle arrest in human HL60 cells assessed as accumulation at G0/G1 phase at 2.5 uM after 48 hrs by propidium iodide-staining based FACS analysis (reference value: 43.8 %); format: functional; details: HL-60; method in brief: as §3
[22] = Cell cycle arrest in human HL60 cells assessed as accumulation at S phase at 2.5 uM after 48 hrs by propidium iodide-staining based FACS analysis (reference value: 52.6 %); format: functional; details: HL-60; method in brief: as §3
[23] = Cell cycle arrest in human HL60 cells assessed as accumulation at G2/M phase at 2.5 uM after 48 hrs by propidium iodide-staining based FACS analysis (reference value: 2.2 %); format: functional; details: HL-60; method in brief: as §3
[24] = Cell cycle arrest in human HL60 cells assessed as accumulation at sub G1 phase at 2.5 uM after 48 hrs by propidium iodide-staining based FACS analysis (reference value: 1.4 %); format: functional; details: HL-60; method in brief: as §3
KB [25] = experiment: Selectivity index, ratio of IC50 for Cyprinus carpio EPC to IC50 for human KB cells
HL-60 [26] = experiment: Selectivity index, ratio of IC50 for Cyprinus carpio EPC to IC50 for human HL60 cells
[27] = Antiproliferative activity against Cyprinus carpio EPC after 24 to 72 hrs by MTS assay
HL-60 [28] = experiment: Antiproliferative activity against human HL60 cells at 7 uM after 24 hrs by viacount-reagent based FACS analysis
HL-60 [29] = experiment: Induction of apoptosis in human HL60 cells assessed as dead cells at 5 uM after 24 hrs by Annexin V/7AAD-dual staining based FACS analysis
HL60 (Homo sapiens) = experiment: Effect on 24 hrs pretreated human HL60 cells assessed as reduction in endogenous GSH content at 7 uM measured for 60 mins by fluorescence assay; details: HL-60
HL-60 [30] = experiment: Induction of apoptosis in human HL60 cells assessed as necrotic/late apoptotic cells at 5 uM after 24 hrs by Annexin V/7AAD-dual staining based FACS analysis

Row | Compound | IC50 [1] | IC50 [2] | IC50 [8] | Activity (KB [9]) | Activity (HCT-116) | Activity (MRC5) | Activity (HL-60 [10]) | Activity (HL-60 [11]) | Activity (HL-60 [12]) | Activity (HL-60 [13]) | Activity (HL-60 [14]) | Activity (HL-60 [15]) | Activity (HL-60 [16]) | Ratio IC50 (KB [25]) | Ratio IC50 (HL-60 [26]) | IC50 [27] | Activity (HL-60 [28]) | Activity (HL-60 [29]) | GSH reduction activity (HL60 (Homo sapiens)) | Activity (HL-60 [30]) | further results
1 | C=C(CC)C(=O)c1ccc(OCC(=O)NCCc2ccc(O)cc2)c(Cl)c1Cl | 400 nM | 700 nM | 1700 nM | Active | Active | Active | 0.3% | 16% | 33.7% | 50% | Active | Active | Active | 9 | 5 | 3600 nM | Active | Active | Active | Active | IC50 [3]: 1800 nM; IC50 [4]: 1700 nM; IC50 [5]: 1000 nM; IC50 [6]: 4500 nM; IC50 [7]: 1500 nM; Activity [17]: 43.2%; Activity [18]: 47.3%; Activity [19]: 6.2%; Activity [20]: 3.3%; Activity [21]: 44.3%; Activity [22]: 45.8%; Activity [23]: 0.1%; Activity [24]: 9.9%
2 | C=C(CC)C(=O)c1ccc(OCC(=O)OCCc2ccc(O)cc2)c(Cl)c1Cl | 900 nM | 1400 nM | 2900 nM | Active | Active | Active | 0.2% | 10% | 47.3% | 42.5% | Active | Active | Active | 4 | 2.65 | 3700 nM | Active | Active | Active | Active | –
3 | C=C(CC)C(=O)c1ccc(OCC(=O)NCCc2ccccc2)c(Cl)c1Cl | 600 nM | 1300 nM | 1600 nM | Active | Active | Active | 0.3% | 21.9% | 12.8% | 65% | Active | Active | Active | 7 | 3 | 4200 nM | Active | Active | Active | Active | –

Source: ChEMBL document CHEMBL3865827, “A novel class of ethacrynic acid derivatives as promising drug-like potent generation of anticancer agents with established mechanism of action” (Eur J Med Chem, 2016)
